Among the data in ChEMBL document CHEMBL1126143, “Synthesis and antitumor activity of tropolone derivatives. 7. Bistropolones containing connecting methylene chains” (J Med Chem, 1992) are Imbalance, T/C and IC50 values, retold here.

The structures appear in SMILES notation. Active and inactive are the calls of the source. The rule behind the calls is not given here. A value given as a limit tells only on which side of the number the result lay.

Assay [1] deals with FM3A. The assay can be described thus: Ability to induce dNTP pool imbalance at 41 uM dose was tested; significant imbalance in the intracellular dNTP pool in FM3A cells. Format: functional, cell-based. The settings on record: Mus musculus.
The subject of assay [2] is P388. In words: Tested in vivo for the antitumor activity against P388 in mice after intraperitoneal administration of 100 mg/kg dose; T/C= treated/control. It counts as functional, Mus musculus.
The test system of assay [3] is FM3A. In words: Inhibit growth of FM3A cells by 50%. The note with it: Mus musculus. Format: functional, cell-based. The gist of the method: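 FM3A cells were grown in ES medium with 2% heat-inactivated FBS at 37 °C under 5% CO2, seeded at about 5 × 10^4 cells/mL, and exposed to a range of drug concentrations. Cells were counted electronically after 48 h. IC50 is the concentration that reduces growth rate by 50% of control.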

The nature of assay [4]: Inhibit growth of KB cells by 50%. The settings on record: Homo sapiens. Format: functional, cell-based.
In assay [5] the test system is P388. The assay can be described thus: Compound was tested in vivo for the antitumor activity against P388 in mice after intraperitoneal administration of 12.5 mg/kg dose; T/C= treated/control. Format: functional, Mus musculus.
Assay [6] has as its system P388. In words: Compound was tested in vivo for the antitumor activity against P388 leukemia cells in mice after intraperitoneal administration of 25 mg/kg dose; T/C= treated/control. It counts as functional, Mus musculus.
In assay [7] the test system is FM3A. The assay can be described thus: Ability to induce dNTP pool imbalance at 7.9 uM dose was tested; significant imbalance in the intracellular dNTP pool in FM3A cells. The note with it: Mus musculus.
Assay [8] concerns P388. The assay can be described thus: Compound was tested in vivo for the antitumor activity against P388 in mice after intraperitoneal administration of 6.3 mg/kg dose; T/C= treated/control. It counts as functional, Mus musculus.
Assay [9] relates to P388. The assay can be described thus: Tested in vivo for the antitumor activity against P388 in mice after intraperitoneal administration of 200 mg/kg dose; T/C= treated/control. Format: functional, Mus musculus.
Assay [10] relates to P388. In words: Tested in vivo for the antitumor activity against P388 leukemia cells in mice after intraperitoneal administration of 400 mg/kg dose; T/C= treated/control. Format: functional, Mus musculus.
Assay [11] deals with P388. The assay can be described thus: Compound was tested in vivo for the antitumor activity against P388 in mice after intraperitoneal administration of 20 mg/kg dose; T/C= treated/control. It counts as functional, Mus musculus.
The subject of assay [12] is FM3A. The assay can be described thus: Ability to induce dNTP pool imbalance at 3.5 uM dose was tested; significant imbalance in the intracellular dNTP pool in FM3A cells. The settings on record: Mus musculus.
Assay [13] deals with P388. In words: Compound was tested in vivo for the antitumor activity against P388 leukemia cells in mice after intraperitoneal administration of 40 mg/kg dose; T/C= treated/control. Format: functional, Mus musculus.
Assay [14] relates to P388. The assay can be described thus: Compound was tested in vivo for the antitumor activity against P388 in mice after intraperitoneal administration of 10 mg/kg dose; T/C= treated/control. Format: functional, Mus musculus.
Assay [15] concerns P388. The assay can be described thus: Compound was tested in vivo for the antitumor activity against P388 in mice after intraperitoneal administration of 400 mg/kg dose; T/C= treated/control. Format: functional, Mus musculus.
Assay [16] deals with P388. In words: Compound was tested in vivo for the antitumor activity against P388 in mice after intraperitoneal administration of 25 mg/kg dose; T/C= treated/control. It counts as functional, Mus musculus.
Assay [17] deals with P388. The assay can be described thus: Compound was tested in vivo for the antitumor activity against P388 leukemia cells in mice after intraperitoneal administration of 100 mg/kg dose; T/C= treated/control. It counts as functional, Mus musculus.
Assay [18] concerns P388. In words: Compound was tested in vivo for the antitumor activity against P388 in mice after intraperitoneal administration of 50 mg/kg dose; T/C= treated/control. Format: functional, Mus musculus.
The subject of assay [19] is P388. The note with it: Mus musculus.
Assay [20] deals with FM3A. The assay can be described thus: Ability to induce dNTP pool imbalance at 16.4 uM dose was tested; significant imbalance in the intracellular dNTP pool in FM3A cells. The note with it: Mus musculus.
Assay [21] has as its system P388. The assay can be described thus: Compound was tested in vivo for the antitumor activity against P388 in mice after intraperitoneal administration of 3.1 mg/kg dose; T/C= treated/control. It counts as functional, Mus musculus.
Assay [22] concerns P388. In words: Compound was tested in vivo for the antitumor activity against P388 leukemia cells in mice after intraperitoneal administration of 12.5 mg/kg dose; T/C= treated/control.
Assay [23] relates to P388. In words: Compound was tested in vivo for the antitumor activity against P388 in mice after intraperitoneal administration of 2.5 mg/kg dose; T/C= treated/control. It counts as functional, Mus musculus.
For assay [24], the system named is P388. In words: Compound was tested in vivo for the antitumor activity against P388 leukemia cells in mice after intraperitoneal administration of 5 mg/kg dose; T/C= treated/control. It counts as functional, Mus musculus.
Assay [25] deals with P388. The assay can be described thus: Compound was tested in vivo for the antitumor activity against P388 in mice after intraperitoneal administration of 0.6 mg/kg dose; T/C= treated/control. Format: functional, Mus musculus.
Assay [26] has as its system FM3A. In words: Ability to induce dNTP pool imbalance at 9.0 uM dose was tested; significant imbalance in the intracellular dNTP pool in FM3A cells. The settings on record: Mus musculus.
For assay [27], the system named is FM3A. The assay can be described thus: Ability to induce dNTP pool imbalance at 15.0 uM dose was tested; significant imbalance in the intracellular dNTP pool in FM3A cells. The settings on record: Mus musculus.
For assay [28], the system named is FM3A. In words: Compound''s ability to induce dNTP pool imbalance at 6.1 uM dose was tested; significant imbalance in the intracellular dNTP pool in FM3A cells. Format: functional, cell-based. The settings on record: Mus musculus.
For assay [29], the system named is FM3A. The assay can be described thus: Ability to induce dNTP pool imbalance at 7.3 uM dose was tested; significant imbalance in the intracellular dNTP pool in FM3A cells. The settings on record: Mus musculus.

What is called T/C is the ratio of treated to control. Broadly, the IC50 is the midpoint of a concentration-inhibition curve. Low values mean greater potency, high ones weaker potency. As to `Oc1cccc2cccnc12` [OXYQUINOLINE], the Imbalance entry with FM3A [1] was “significant imbalance in the intracellular dNTP pool in FM3A cells”. In the assay on P388 [2], this compound registered a T/C of 92%. Moreover, the IC50 in the assay with FM3A [3] is 2100 nM; in assay [4], < 2100 nM.
Turning to `CC(C)c1ccc(Cc2ccc(C(C)C)cc(=O)c2O)c(O)c(=O)c1`, the T/C in the assay on P388 [5] is recorded as 152%; in the assay on P388 [6], 123%; with P388 [8] it was 137%. Besides, in the assay on FM3A [7], the Imbalance result is given as “significant imbalance in the intracellular dNTP pool in FM3A cells”. The half-inhibitory concentration (IC50) with FM3A [3] was 1000 nM; in assay [4] it was < 900 nM.
On to `CC(C)c1ccc(SCCCSc2ccc(C(C)C)cc(=O)c2O)c(O)c(=O)c1`, for which the T/C in the assay on P388 [2] came to 93%; in the assay with P388 [9], 131%; with P388 [10], 169%. Further, in assay [4], the IC50 stood at 1600 nM.
Take `CC(C)c1cccc(=O)c(O)c1` [HINOKITIOL]: the Imbalance entry in the assay with FM3A [1] was “significant imbalance in the intracellular dNTP pool in FM3A cells”. The concentration for half-maximal inhibition (IC50) in the assay with FM3A [3] turned out to be 1100 nM; in [4] it was 3500 nM. Moreover, the T/C result with P388 [10] (Mus musculus) is “inactive”.
For the compound `CC(C)c1ccc(COCc2ccc(C(C)C)cc(=O)c2O)c(O)c(=O)c1`, the T/C was found to be 186% in the assay with P388 [11], 156% in the assay with P388 [13] and 164% with P388 [14]. In the assay on FM3A [12], the Imbalance entry is listed as “significant imbalance in the intracellular dNTP pool in FM3A cells”. Moreover, the IC50 in the assay on FM3A [3] is 80 nM; in [4], 6200 nM.
With `CC(C)c1ccc(CCCCCCCCCCCCc2ccc(C(C)C)cc(=O)c2O)c(O)c(=O)c1`, the Imbalance result in the assay with FM3A [1] is recorded as “significant imbalance in the intracellular dNTP pool in FM3A cells”. Further, the T/C is given as 106% in the assay with P388 [2], 107% in the assay with P388 [9] and 105% in the assay on P388 [15]. Also, the half-maximal inhibitory concentration (IC50) in the assay on FM3A [3] is 1300 nM; in assay [4] it was 27300 nM.
`CC(C)C1=CC(=O)C(=O)/C(=C2/C=CC(C(C)C)=CC(O)=C2O)C=C1`: in the assay on FM3A [1], the Imbalance result is recorded as “significant imbalance in the intracellular dNTP pool in FM3A cells”. Besides, the T/C in the assay on P388 [16] came to 152%; in the assay with P388 [17] it was 143%; with P388 [18], 171%. Also, the 50% inhibitory concentration (IC50) in the assay with FM3A [3] is 3700 nM; in [4], 9500 nM.
As for `COc1ccc(C(c2oc(CO)cc(=O)c2O)c2oc(CO)cc(=O)c2O)cc1`, in the assay with P388 [19], the T/C entry is “inactive”. For the same compound, the IC50 (in the assay on FM3A [3]; in assay [4]) was > 249000 nM in each case.
For `CC(C)c1ccc(SCCSc2ccc(C(C)C)cc(=O)c2O)c(O)c(=O)c1`, the values for the T/C in the assay with P388 [2], in the assay with P388 [9] and with P388 [10] were 151%, 171% and 80%, respectively. The values for the half-inhibitory concentration (IC50) (with FM3A [3]; in assay [4]) were 4800 nM and 1600 nM, respectively. In addition, the Imbalance result in the assay on FM3A [20] was “significant imbalance in the intracellular dNTP pool in FM3A cells”.
Regarding `COc1ccc(C(c2ccc3cccnc3c2O)c2ccc3cccnc3c2O)cc1`, in the assay on FM3A [1], the Imbalance entry is listed as “significant imbalance in the intracellular dNTP pool in FM3A cells”. For the same compound, the T/C with P388 [21] turned out to be 111%; in the assay with P388 [22], 164%; with P388 [8], 128%. Besides, the concentration for half-maximal inhibition (IC50) in the assay with FM3A [3] is 10 nM; in assay [4], < 700 nM.
Turning to `COc1ccc(C(c2ccc(C(C)C)cc(=O)c2O)c2ccc(C(C)C)cc(=O)c2O)cc1`, the T/C was found to be 134% in the assay on P388 [23], 173% with P388 [24] and 127% in the assay with P388 [25]. Besides, in the assay on FM3A [26], the Imbalance result is “significant imbalance in the intracellular dNTP pool in FM3A cells”. Besides, the IC50 in the assay with FM3A [3] was 400 nM; in [4], 1100 nM.
`CC(C)c1ccc(CCc2ccc(C(C)C)cc(=O)c2O)c(O)c(=O)c1`: the T/C with P388 [16] turned out to be 150%; in the assay on P388 [17] it was 165%; in the assay with P388 [8] it was 121%. In addition, the Imbalance result with FM3A [27] was “significant imbalance in the intracellular dNTP pool in FM3A cells”. Besides, the IC50 with FM3A [3] is 1200 nM; in assay [4], 8000 nM.
Regarding `CCOC(c1ccc(OC)cc1)c1ccc(C(C)C)cc(=O)c1O` (stereo not given), the Imbalance result in the assay with FM3A [28] is reported as “significant imbalance in the intracellular dNTP pool in FM3A cells”. In addition, the T/C in the assay with P388 [9] and with P388 [10] was 140% throughout. For the same compound, the 50% inhibitory concentration (IC50) came out at 1100 nM in the assay on FM3A [3] and 1600 nM in [4].
With `CC(C)c1ccc(CCCCCCc2ccc(C(C)C)cc(=O)c2O)c(O)c(=O)c1`, the T/C is 128% in the assay with P388 [2]; 110% in the assay with P388 [16]; 137% in the assay with P388 [18]; 80% in the assay with P388 [9]; 70% with P388 [10]. In the assay on FM3A [29], the Imbalance entry is listed as “significant imbalance in the intracellular dNTP pool in FM3A cells”. Besides, the results for the IC50 (in the assay on FM3A [3]; in [4]) were 900 nM and 1500 nM, respectively.
In the case of `CC(C)c1ccc(CCCCCCCCc2ccc(C(C)C)cc(=O)c2O)c(O)c(=O)c1`, the Imbalance entry in the assay on FM3A [1] was “significant imbalance in the intracellular dNTP pool in FM3A cells”. For the same compound, the T/C with P388 [2] worked out at 107%; with P388 [9], 110%; in the assay with P388 [10] it was 110%. Further, the IC50 with FM3A [3] amounted to 900 nM; in [4] it was 4300 nM.
On to `COc1ccc(C(c2ccc(C(C)C)cc(OC)c2=O)c2ccc(C(C)C)cc(OC)c2=O)cc1`, for which, in the assay with P388 [19], the T/C entry is “inactive”. For the same compound, the 50% inhibitory concentration (IC50) was determined as 14100 nM in the assay on FM3A [3] and 114000 nM in [4].
